According to ChEMBL document CHEMBL4414556, “Antiproliferative Acylated Glycerols from New Zealand Propolis” (2019):

Key:
Assay type in all cases: functional
KYSE-30 [1] = assay: Antiproliferative activity against human KYSE-30 cells assessed as cell growth inhibition at 55 uM by MTT assay relative to control
How it was run: (§1)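 Cells revived from cryostorage and grown under supplier-recommended conditions with test samples. Working solutions were made in 15% EtOH/Hank's balanced saline at 2 mg/mL solids. Final well concentrations were 110, 55 or 22 μM, and the 5-fluorouracil reference was run at 450, 150 and 50 nM. MTT viability read after incubation, expressed as % proliferation versus a cells-only control, with six replicates.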

NCI-N87 [2] = assay: Antiproliferative activity against human NCI-N87 cells assessed as cell growth inhibition at 110 uM by MTT assay relative to control; how it was run: as §1
DLD-1 [3] = assay: Antiproliferative activity against human DLD1 cells assessed as cell growth inhibition at 55 uM by MTT assay relative to control; how it was run: as §1
KYSE-30 [4] = assay: Antiproliferative activity against human KYSE-30 cells assessed as cell growth inhibition at 110 uM by MTT assay relative to control; how it was run: as §1
NCI-N87 [5] = assay: Antiproliferative activity against human NCI-N87 cells assessed as cell growth inhibition at 22 uM by MTT assay relative to control; how it was run: as §1
NCI-N87 [6] = assay: Antiproliferative activity against human NCI-N87 cells assessed as cell growth inhibition at 55 uM by MTT assay relative to control; how it was run: as §1
DLD-1 [7] = assay: Antiproliferative activity against human DLD1 cells assessed as cell growth inhibition at 110 uM by MTT assay relative to control; how it was run: as §1
KYSE-30 [8] = assay: Antiproliferative activity against human KYSE-30 cells assessed as cell growth inhibition at 22 uM by MTT assay relative to control; how it was run: as §1
DLD-1 [9] = assay: Antiproliferative activity against human DLD1 cells assessed as cell growth inhibition at 450 nM by MTT assay relative to control
How it was run: (§2)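 Cells revived from cryostorage and cultured under supplier-recommended conditions with test or reference samples. Working solutions at 2 mg/mL solids in 15% EtOH/Hank's balanced saline. 5-Fluorouracil positive control at final well concentrations of 450, 150 and 50 nM. MTT viability read-out after incubation, expressed as percentage proliferation versus cells-only control; six replicates for test and control.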

NCI-N87 [10] = assay: Antiproliferative activity against human NCI-N87 cells assessed as cell growth inhibition at 450 nM by MTT assay relative to control; how it was run: as §2
KYSE-30 [11] = assay: Antiproliferative activity against human KYSE-30 cells assessed as cell growth inhibition at 450 nM by MTT assay relative to control; how it was run: as §2

With CCCCCCCCCCCC[C@@H](O)CCCC[C@@H](O)CC(=O)OCC(O)COC(C)=O (stereo not given in full) the inhibition at 55 µM (KYSE-30 [1]) was 50%, the inhibition at 110 µM (NCI-N87 [2]) was 100% and the inhibition at 55 µM (DLD-1 [3]) was 13%. The inhibition at 110 µM (KYSE-30 [4]) was 52%, the inhibition at 22 µM (NCI-N87 [5]) was 39% and the inhibition at 55 µM (NCI-N87 [6]) was 86%. It also gave an inhibition at 110 µM (DLD-1 [7]) of 94% and an inhibition at 22 µM (KYSE-30 [8]) of 9%.
CCCCCCCCCCCC[C@@H](O)CCCC[C@@H](O)CC(=O)OCC(O)CO (stereo not given in full) was tested, and the inhibition at 110 µM (NCI-N87 [2]) was 100%, the inhibition at 110 µM (KYSE-30 [4]) was 52% and the inhibition at 110 µM (DLD-1 [7]) was 80%.
With CCCCCCCCCCCCC[C@@H](O)CCCC[C@@H](O)CC(=O)OCC(O)COC(C)=O (stereo not given in full) the inhibition at 110 µM (NCI-N87 [2]) was 100%, the inhibition at 110 µM (KYSE-30 [4]) was 29% and the inhibition at 110 µM (DLD-1 [7]) was 91%.
For O=c1[nH]cc(F)c(=O)[nH]1 [FLUOROURACIL], the inhibition at 0.45 µM (DLD-1 [9]) was 21%, the inhibition at 0.45 µM (NCI-N87 [10]) was 8% and the inhibition at 0.45 µM (KYSE-30 [11]) was 17%.
CCCCCCCCCCCCCCCC(=O)OCC(O)CO (stereo not given) [GLYCEROL MONOPALMITATE] gave an inhibition at 110 µM (NCI-N87 [2]) of 100%, an inhibition at 110 µM (KYSE-30 [4]) of 75% and an inhibition at 110 µM (DLD-1 [7]) of 72%.
